Screening results: PubChem BioAssay, several laboratories
An excerpt weighted towards active compounds, which were near 5.1% of everything screened.
STAT1 act: increases IFN-gamma driven STAT1 reporter signal | activation (% of control), % at 5.5 µM | 2.6% of 200,000 active | NIH 3T3 STAT1-luciferase reporter, luminescence; 100% = IFN-gamma alone, no compound;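 active means activation above the screen-wide mean activation plus 3 SD, cut at about 130% in these data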
STAT1 inh: reduces IFN-gamma driven STAT1 reporter signal; 0.35% of 200,000 active; inhibition, % at 5.5 µM; NIH 3T3 STAT1-luciferase reporter, luminescence;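 active means inhibition above a set limit, the mean inhibition across all tested compounds plus 3 SD, cut at about 34% in these data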
STAT3 act: STAT3 signaling activation. U3A cells, IL-6 STAT3-luciferase reporter, luminescence; 100% = signal with IL-6 EC80 alone. activation (% of control), % at 5.6 µM. 0.91% of 190,000 active. AID 871;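 active means activation above the screen-wide mean of compound activation plus 3 SD, cut at about 130% in these data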
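Material: human STAT1-deficient U3A cells with stable STAT3-luciferase reporter / Probe or stimulus: IL-6 stimulus at 33 ng/mL final / Schedule: 1 h compound pre-exposure, 6 h IL-6 stimulation, 37 °C / Technique: luminescence / Read-out basis: percent of IL-6-only median luminescence / Control set: IL-6-only high control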
STAT3 inh-1: reduces IL-6 driven STAT3 reporter signal; 0.89% of 190,000 active; inhibition, % at 5.5 µM; U3A cells, IL-6 STAT3-luciferase reporter, luminescence; host cell line lacks STAT1;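 active means inhibition above the mean inhibition across all screened compounds plus 3 SD, cut at about 44% in these data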
NF-kB neuron act: NF-kB expression increase, human neuronal cells; NF-kB reporter expression; stronger effect = higher value; fold change at 12.5 µM; 1.6% of 190,000 active; AID 1239; in the data active means fold change above about 3.3
APP 5'UTR act: APP 5'UTR luciferase reporter activation; activation, % at 2 µM; SH-SY5Y APP 5'UTR luciferase reporter, luminescence; zero percent = DMSO vehicle wells; 1% of 190,000 active; AID 1276;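 active means activation above a set limit, based on mean plus 3 SD of controls, cut at about 140% in these data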
STAT3 inh-2: confirmation of STAT3 signaling inhibitors | shares compounds with STAT3 inh-1 | U3A cells, IL-6 STAT3 luciferase reporter, luminescence; cell line lacks STAT1 | inhibition, % at 5.7 µM | 45% of 1,200 active;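 active means inhibition above the hit cutoff computed for the primary STAT3 screen, cut at about 44% in these data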
NFkB inh 2: inhibits NF-kappaB, counter-screen to STAT3 inhibitors | shares compounds with STAT3 inh-1 | HEK293T NF-kB luciferase reporter, TNF-alpha induced | inhibition, % at 5.7 µM | 36% of 1,200 active | AID 1308;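 active means inhibition above the mean of solvent-only control wells plus 3 SD, cutoff set per campaign, cut at about 13% in these data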
STAT1 inh STAT3c: inhibits STAT1, counter-screen to STAT3 inhibitors. NIH 3T3 STAT1-luciferase reporter, IFN-gamma induced, luminescence. shares compounds with STAT3 inh-1. inhibition, % at 5.7 µM. AID 1317. 27% of 1,200 active;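 active means inhibition above the mean plus 3 SD of solvent-only control wells, limit set per screening run, cut at about 16% in these data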
A number is an active result; . = inactive; / = no result shown.

SMILES	STAT1 act	STAT1 inh	STAT3 act	STAT3 inh-1	NF-kB neuron act	APP 5'UTR act	others
Cc1ccccc1-n1c(-c2ccoc2)nc2ccccc2c1=O	.	.	.	.	.	.
CCCCc1ncc(CN2CCCC(C(=O)c3ccc(SC)cc3)C2)[nH]1 (stereo not given)	.	.	.	.	.	.
Cn1nc(-c2ccc(OCC(=O)N3CCN(Cc4ccccc4)CC3)cc2)c2ccccc2c1=O	.	.	.	60	.	.	STAT3 inh-2=49;NFkB inh 2=20;STAT1 inh STAT3c=17
CC(C)(C)n1cc(C(=O)c2ccc3ccccc3c2O)cn1	.	.	.	65	.	212	STAT3 inh-2=.;NFkB inh 2=.;STAT1 inh STAT3c=.
CN1CCN(C(=O)COc2ccc(-c3nc4ccccc4s3)cc2)CC1	.	49	.	85	4.3	135
Cc1cc(C)cc(N2C(=O)NC(=O)/C(=C\c3cc(C)n(C)c3C)C2=O)c1	.	.	.	.	.	.
CN(C)C(=O)Oc1ccc(OC(=O)N(C)C)cc1	.	.	.	.	.	.
O=C1Nc2ccccc2/C1=C/c1cnc[nH]1	.	.	.	57	.	.
CN1C(=O)C(Cc2c[nH]c3ccccc23)C(=O)N(C)C1=O	.	.	159	.	.	.
CC12CN3CN(C1)CC(C)(C3)C2=NO	.	.	.	.	.	.
CN[C@H]1C[C@H]2O[C@@](C)([C@H]1OC)n1c3ccccc3c3c4c(c5c6ccccc6n2c5c31)C(=O)NC4	.	.	.	104	.	.	STAT3 inh-2=105;NFkB inh 2=96;STAT1 inh STAT3c=26
O=c1[nH]c2ccccc2o1	.	.	.	.	.	.
NCCc1nc2ccccc2s1	.	.	133	.	.	.
CCN(CC)C(=O)c1ccc(NC(=O)Nc2ccccc2F)cc1	.	62	.	86	.	.
Cc1cc(C(=O)N=Nc2c(O)n(C)c3ccccc23)c(C)o1	129	.	.	.	.	.
CC1=CC(=O)OC2CC3OC4C[C@@H](C)C5OC6CC7O[C@]8(C)C/C=C\C9OC%10CC%11OC(CC(C)CO)CC(O)[C@]%11(C)OC%10CC9OC8C[C@]7(C)O[C@]6(C)CCC5OC4C[C@]3(C)OC12 (stereo not given in full)	.	.	/	/	.	.
CNC(=O)Oc1ccc(-c2cn3cc(Cl)ccc3n2)cc1	.	.	.	84	14	.	STAT3 inh-2=68;NFkB inh 2=21;STAT1 inh STAT3c=.
COc1ccc(-c2cc(=Nc3cccc(C(=O)O)c3)c3cc(C)ccc3o2)cc1	136	.	.	.	.	139
Nc1ccccc1C(=O)OCCOc1ccccc1	.	.	.	58	6.7	182	STAT3 inh-2=.;NFkB inh 2=.;STAT1 inh STAT3c=.
C=CC1CN2CCC1CC2c1[nH]c2ccccc2c1CCO (stereo not given)	.	.	.	.	.	.
Cn1cccc1CN1CCN(C(=O)COc2ccccc2)CC1	.	.	.	.	.	.
CN1CC(C(=O)c2ccccc2)C(C(=O)c2ccccc2)C1 (stereo not given)	.	.	.	.	4.3	.
CN1C2CCC1CC(=NO)C2	.	.	.	.	.	.
O=C(Cn1nc(-c2ccc(Cl)cc2)ccc1=O)N1CCC2(CC1)OCCO2	.	.	.	.	.	.
Cc1ccc2c(c1)c(=O)c1c3n2CCN(CC2CO2)C3CC1 (stereo not given)	.	.	.	.	.	.
SMILES	STAT1 act	STAT1 inh	STAT3 act	STAT3 inh-1	NF-kB neuron act	APP 5'UTR act	others
COc1ccc(-n2c(/C=C3\C(=O)Nc4ccccc43)nc3ccccc3c2=O)cc1	.	.	.	.	.	.
CC(=O)Nc1ccc(OC(=O)c2ccccc2N)cc1	.	.	.	.	.	.
CC1CN=C(NCc2ccc(F)cc2)S1 (stereo not given)	.	.	.	.	.	.
C[C@H]1O[C@@H](O[C@H]2[C@@H](O)C[C@H](O[C@H]3[C@@H](O)C[C@H](O[C@H]4CC[C@@]5(C)[C@H](CC[C@@H]6[C@@H]5CC[C@]5(C)[C@@H](C7=CC(=O)OC7)CC[C@]65O)C4)O[C@@H]3C)O[C@@H]2C)C[C@H](O)[C@@H]1O	.	.	.	83	.	.	STAT3 inh-2=81;NFkB inh 2=.;STAT1 inh STAT3c=.
NC(=S)/N=C/c1c(O)[nH]c(=O)[nH]c1=O	.	.	.	.	3.4	.
CN(C)C(=O)Oc1ccc(OCc2nc3ccccc3[nH]2)cc1	.	.	.	58	.	.	STAT3 inh-2=.;NFkB inh 2=.;STAT1 inh STAT3c=.
CNC(=O)c1cccn(Cc2ccc(C(F)(F)F)cc2)c1=O	.	37	.	46	.	.
COc1ccc(CCn2c(O)c(C=NCc3ccc4c(c3)OCO4)c(=O)[nH]c2=O)cc1OC	143	.	.	.	.	.
CC(C)NS(=O)(=O)c1ccc(OCC(=O)N2CCN(C)CC2)cc1	.	.	.	.	.	.
CC(/C=N/NC(=O)c1n[nH]c2c1CCC2)=C\c1ccccc1	.	.	.	.	6.9	.
O=C(COc1ccccc1)N1CCN(Cc2c[nH]c3ccccc23)CC1	.	.	.	.	.	.
CCNc1cc(N2CCNCC2)ccc1[N+](=O)[O-]	.	.	.	.	.	.
CCN(CC)P(=O)(c1n(CC)cc[n+]1CC)N(CC)CC	.	.	.	.	.	.
Cc1cccc(N2C(=O)NC(=O)/C(=C/c3cc4c(cc3[N+](=O)[O-])OCO4)C2=O)c1	.	.	.	.	.	.
C=CCNC(=S)/N=C/c1c(O)[nH]c(=O)[nH]c1=O	.	.	.	.	.	.
CC1=NN(c2ccccc2)C(=O)C1/C=C1/C(=O)NC(=O)N(c2cccc(C)c2)C1=O (stereo not given)	.	.	150	.	.	.
O=c1c2ccccc2nc(CSc2ncnc3nc[nH]c23)n1-c1ccccc1	.	.	.	.	3.9	.
CCCCCCOc1ccc(CN2CCN(C)CC2)cc1	.	.	.	.	.	144
CC1=NN(c2ccccc2)C(=O)C1/C=C1/C(=O)NC(=O)N(c2cc(C)cc(C)c2)C1=O (stereo not given)	.	.	144	.	.	.
COCCNP(=O)(c1ccccc1)c1nc2ccccc2s1 (stereo not given)	.	.	.	.	.	.
CN1C(=O)C(Cc2cccc3ccccc23)C(=O)N(C)C1=O	.	.	.	.	.	.
COc1ccc(OCC(=O)N2CCN(Cc3c[nH]c4ccccc34)CC2)cc1	.	.	135	.	.	.
